Reference: ChEMBL document CHEMBL4270661 (Bioorg Med Chem, 2018)
Activity calls are given as the source filed them. The rule behind the calls is not given here.

Legend:
[1] = Induction of microtubule depolymerization in rat A10 cells assessed as cellular microtubule loss incubated for 18 hrs by DAPI staining-based indirect immunofluorescence assay; type: cell-based; settings: A10, 18 h
[2] = biological target: T1, Tubulin (Homo sapiens) (UniProt P68371+Q9H4B7+P0DPH7+P68366+Q13509+Q71U36+P04350+Q3ZCM7+P07437+P68363+Q9BQE3+Q6PEY2+Q13885+Q9BVA1+Q9BUF5); assay: Inhibition of [3H]-colchicine binding to tubulin (unknown origin) at 5 uM relative to control; type: protein-complex assay
[3] = system: MDA-MB-435; assay: Antiproliferative activity against human MDA-MB-435 cells after 48 hrs by sulforhodamine B assay; type: functional, cell-based; settings: MDA-MB-435, 48 h
Method in brief: (§1)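 SRB assay: cells plated at set densities, left 24 h to attach and grow, then exposed in triplicate wells to a concentration range for 48 h (DMSO vehicle). Cells fixed, protein stained with SRB. Cells kept at 37 °C, 5% CO2.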

[4] = biological target: T1, Tubulin (Homo sapiens); assay: Inhibition of [3H]-colchicine binding to tubulin (unknown origin) at 0.5 uM relative to control; type: protein-complex assay
[5] = system: HeLa; assay: Antiproliferative activity against human HeLa cells after 48 hrs by sulforhodamine B assay; type: functional, cell-based; method in brief: as §1
[6] = system: HeLa; assay: Antiproliferative activity against human HeLa cells expressing wild type beta3 tubulin after 48 hrs by sulforhodamine B assay; type: functional, cell-based; method in brief: as §1
[7] = Resistance index, ratio of IC50 for human HeLa cells expressing wild type beta3 tubulin to IC50 for human HeLa cells; type: functional
Method in brief: (§2)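 Relative resistance (Rr): IC50 in resistant line divided by IC50 in isogenic parental line, from 48 h SRB assays (HeLa WT βIII vs HeLa; SK-OV-3/MDR-1-6/6 vs SK-OV-3).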

[8] = system: SK-OV-3; assay: Antiproliferative activity against human SKOV3 cells after 48 hrs by sulforhodamine B assay; type: functional, cell-based; settings: SK-OV-3, 48 h; method in brief: as §1
[9] = Antiproliferative activity against human SKOV3-MDR1-M6/6 cells after 48 hrs by sulforhodamine B assay; type: functional; settings: SKOV3-MDR1-M6/6, 48 h; method in brief: as §1
[10] = Resistance index, ratio of IC50 for human SKOV3-MDR1-M6/6 cells to IC50 for human SKOV3 cells; type: functional; method in brief: as §2
[11] = system: MDA-MB-231; assay: Antitumor activity against human MDA-MB-231 cells xenografted in athymic Foxn1nu/Foxn1nu mouse assessed as tumor growth inhibition at 10 mg/kg, ip, administered on day 1,2,3,8,9 and 10; type: functional, organism-based
[12] = system: NCI/ADR-RES; settings: Homo sapiens, 10 mg/kg
[13] = system: MDA-MB-435; assay: Antitumor activity against human MDA-MB-435 cells xenografted in athymic Foxn1nu/Foxn1nu mouse assessed as tumor growth inhibition at 75 mg/kg, ip, administered on day 1,2,3,4 and 9; type: functional, organism-based
Method in brief: (§3)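 Female athymic nude mice, 6 weeks old, bilateral flank implants of MDA-MB-435 tumor fragments. Grouped at ~200 mm³ (5 mice, 10 tumors per group), randomized. 75 mg/kg ip per dose, stock in ethanol or water diluted in PBS (<5% solvent), vs untreated controls. Caliper volume (width × length × height), tumor mass at trial end (day 15), mean ± SEM.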

[14] = system: Mus musculus; assay: Toxicity in athymic Foxn1nu/Foxn1nu mouse xenografted with human MDA-MB-435 cells assessed as body weight loss at 75 mg/kg, ip, administered on day 1,2,3,4 and 9; type: organism-based; settings: in vivo
Method in brief: (§4)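 Female athymic nude mice bearing bilateral MDA-MB-435 flank tumors, 10 tumors per group, given 75 mg/kg ip (PBS, <5% solvent). Individual body weights tracked through the trial as percent change, mean ± SEM, vs untreated controls.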

[15] = system: Mus musculus; assay: Toxicity in athymic Foxn1nu/Foxn1nu mouse xenografted with human MDA-MB-435 cells assessed as occurence of neurological side effects at 75 mg/kg, ip, administered on day 1,2,3,4 and 9; type: organism-based; settings: in vivo
[16] = system: MDA-MB-435; assay: Antitumor activity against human MDA-MB-435 cells xenografted in athymic Foxn1nu/Foxn1nu mouse assessed as tumor growth inhibition at 75 mg/kg, ip, administered on day 1,2,3,4,7,9 and 11; type: functional, organism-based; method in brief: as §3
[17] = system: Mus musculus; assay: Toxicity in athymic Foxn1nu/Foxn1nu mouse xenografted with human MDA-MB-435 cells assessed as body weight loss at 75 mg/kg, ip, administered on day 1,2,3,4,7,9 and 11; type: organism-based; settings: in vivo; method in brief: as §4
[18] = system: Mus musculus; assay: Toxicity in athymic Foxn1nu/Foxn1nu mouse xenografted with human MDA-MB-435 cells assessed as occurence of neurological side effects at 75 mg/kg, ip, administered on day 1,2,3,4,7,9 and 11; type: organism-based; settings: in vivo
[19] = system: MDA-MB-231; assay: Antitumor activity against human MDA-MB-231 cells xenografted in athymic Foxn1nu/Foxn1nu mouse assessed as tumor growth inhibition at 75 mg/kg, ip, administered on day 1,2,3,8,9 and 10; type: functional, organism-based
[20] = system: NCI/ADR-RES; assay: Antitumor activity against p-gp expressing human NCI/ADR-RES cells xenografted in athymic Foxn1nu/Foxn1nu mouse assessed as tumor growth inhibition at 75 mg/kg, ip administered on day 1,3 and 5 measured on day 9; type: functional, organism-based
Method in brief: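 Female athymic nude mice, bilateral flank NCI/ADR-RES (Pgp-expressing) tumor transplants, 8-9 tumors per group. […] Caliper tumor volume, mean ± SEM, compared on day 9 when the trial was stopped.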

SMILES	EC50 [1] [nM]	inhibition [2] [%]	IC50 [3] [nM]	inhibition [4] [%]	IC50 [5] [nM]	IC50 [6] [nM]	IC50 [8] [nM]	Ratio IC50 [7]	IC50 [9] [nM]	Ratio IC50 [10]	further results
COc1ccc(N(C)c2nc(C)nc3cc[nH]c23)cc1	1200	60	–	–	–	–	–	–	–	–	–
CCCCn1ccc2nc(C)nc(N(C)c3ccc(OC)cc3)c21.Cl	32	96	27	82	14	10	13	0.7	15	1.2	–
COc1ccc2c(c1)CCCN2c1nc(C)nc2ccn(C)c12.Cl	39	98	21	72	27	33	30	1.2	31.5	1.1	–
COc1ccc2c(c1)CCCN2c1nc(C)nc2cc[nH]c12	230	70	–	–	–	–	–	–	–	–	–
COc1ccc(Nc2nc(C)nc3cc[nH]c23)c(OC)c1	> 10000	0	–	–	–	–	–	–	–	–	–
COc1ccc(Nc2nc(C)nc3cc[nH]c23)cc1	> 10000	5.8	–	–	–	–	–	–	–	–	–
COc1ccc(/C=C\c2cc(OC)c(OC)c(OC)c2)cc1O [COMBRETASTATIN A4]	9.8	–	–	–	–	–	–	–	7	–	–
CCCn1ccc2nc(C)nc(N(C)c3ccc(OC)cc3)c21.Cl	20	97	9	86	5.9	5.1	5	0.9	7	1.4	TGI [16]: Active; Activity [17]: Non-Toxic; Activity [18]: Non-Toxic; TGI [19]: Active; TGI [20]: Active

Further lines, with some results ahead:

EC50 [1] [nM]	inhibition [2] [%]	IC50 [3] [nM]	inhibition [4] [%]	IC50 [5] [nM]	IC50 [6] [nM]	IC50 [8] [nM]	SMILES	Ratio IC50 [7]	IC50 [9] [nM]	Ratio IC50 [10]	further results
> 10000	14	–	–	–	–	–	COc1ccc(Nc2nc(C)nc3ccn(C)c23)c(OC)c1	–	–	–	–
–	–	–	–	–	–	5	CC(=O)O[C@H]1C(=O)[C@@]2(C)[C@H]([C@H](OC(=O)c3ccccc3)[C@]3(O)C[C@H](OC(=O)[C@H](O)[C@@H](NC(=O)c4ccccc4)c4ccccc4)C(C)=C1C3(C)C)[C@]1(OC(C)=O)CO[C@@H]1C[C@@H]2O [PACLITAXEL]	–	–	–	TGI [11]: Active; TGI [12]: inactive
42	92	21	60	32	20	31	COc1ccc(N(C)c2nc(C)nc3ccn(C(C)C)c23)cc1.Cl	0.6	58	1.9	–
7.4	99	4.3	79	5	4.3	5.2	COc1ccc(N(C)c2nc(C)nc3ccn(C)c23)cc1.Cl	0.9	6	1.2	TGI [13]: Active; Activity [14]: Non-Toxic; Activity [15]: Toxic
28	96	10.8	79	17	14	17	CCn1ccc2nc(C)nc(N(C)c3ccc(OC)cc3)c21	0.8	19.3	1.1	–
55	95	39	67	26	23	26	COc1ccc(N(C)c2nc(C)nc3ccn(CC(C)C)c23)cc1.Cl	0.9	25	1	–
> 10000	4.2	–	–	–	–	–	COc1ccc(Nc2nc(C)nc3ccn(C)c23)cc1	–	–	–	–
